Laboratory results published in ChEMBL document CHEMBL1649212, “AI-2/LuxS is involved in increased biofilm formation by Streptococcus intermedius in the presence of antibiotics” (2009).
Calls of active or inactive are those of the source. The calls are words filed in the database; no cut-off is given here.

What was measured:
[1] = tested on: Streptococcus intermedius; assay: Antimicrobial activity against Streptococcus intermedius SI006 planktonic cells harboring luxS mutant gene assessed as bacterial count at 0.06 ug/ml in presence of 0.8 nM autoinducer 4,5-dihydroxy-2,3-pentanedione (Rvb =793.3 +/- 42.40 10^8 CFU/ml); type: functional
[2] = tested on: Streptococcus intermedius; assay: Antimicrobial activity against Streptococcus intermedius NCTC 11324 planktonic cells assessed as bacterial count at 0.12 ug/ml (Rvb =771.7 +/- 35.14 10^8 CFU/ml); type: functional
In short: (§1)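 Planktonic wild-type cells were inoculated at ≈4 × 10^5 CFU/ml in TSB in ultra-low-binding plates. Media were without or with ampicillin (0.02 to 0.14 μg/ml), ciprofloxacin (0.10 to 0.35 μg/ml) or tetracycline (0.03 to 0.20 μg/ml). After 12 h at 37°C in 5% CO2 aerobic air, CFU were counted, run in parallel with the BacTiter-Glo ATP assay. Experiments were done three times in two parallels.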

[3] = tested on: Streptococcus intermedius; assay: Antimicrobial activity against Streptococcus intermedius SI006 biofilm harboring luxS mutant gene assessed as biofilm bacterial count at 0.02 ug/ml (Rvb =310.8 +/- 17.10 10^5 CFU/ml); type: functional
[4] = tested on: Streptococcus intermedius; assay: Antimicrobial activity against Streptococcus intermedius NCTC 11324 biofilm assessed as biofilm bacterial count at 0.02 ug/ml (Rvb =402.9 +/- 26.88 10^5 CFU/ml); type: functional
[5] = tested on: Streptococcus intermedius; assay: Antimicrobial activity against Streptococcus intermedius SI006 biofilm harboring luxS mutant gene assessed as biofilm bacterial count at 0.04 ug/ml (Rvb =310.8 +/- 17.10 10^5 CFU/ml); type: functional
[6] = tested on: Streptococcus intermedius; assay: Antimicrobial activity against Streptococcus intermedius SI006 biofilm harboring luxS mutant gene assessed as biofilm bacterial count at 0.06 ug/ml (Rvb =310.8 +/- 17.10 10^5 CFU/ml); type: functional
[7] = tested on: Streptococcus intermedius; assay: Antimicrobial activity against Streptococcus intermedius NCTC 11324 biofilm assessed as biofilm bacterial count at 0.06 ug/ml (Rvb =402.9 +/- 26.88 10^5 CFU/ml); type: functional
[8] = tested on: Streptococcus intermedius; assay: Antimicrobial activity against Streptococcus intermedius SI006 planktonic cells harboring luxS mutant gene assessed as bacterial count at 0.10 ug/ml in presence of 0.8 nM autoinducer 4,5-dihydroxy-2,3-pentanedione (Rvb =793.3 +/- 42.40 10^8 CFU/ml); type: functional
[9] = tested on: Streptococcus intermedius; assay: Antimicrobial activity against Streptococcus intermedius NCTC 11324 assessed as biofilm formation at 0.04 to 0.10 ug/ml; type: functional, organism-based
In short: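 Wild-type NCTC 11324 was grown overnight in TSB and inoculated into TSB with ampicillin (0.02 to 0.10 μg/ml), ciprofloxacin (0.10 to 0.28 μg/ml) or tetracycline (0.05 to 0.30 μg/ml), added at time zero. Wells held plastic coverslips and were incubated 12 h at 37°C in 5% CO2 aerobic air. Biofilm was measured as described previously. Experiments were done three times in three parallels.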

[10] = tested on: Streptococcus intermedius; assay: Antimicrobial activity against Streptococcus intermedius SI006 biofilm harboring luxS mutant gene assessed as biofilm bacterial count at 0.02 ug/ml in presence of 0.8 nM autoinducer 4,5-dihydroxy-2,3-pentanedione (Rvb =413.7 +/- 24.47 10^5 CFU/ml); type: functional
[11] = tested on: Streptococcus intermedius; assay: Antimicrobial activity against Streptococcus intermedius SI006 biofilm harboring luxS mutant gene assessed as biofilm bacterial count at 0.06 ug/ml in presence of 0.8 nM autoinducer 4,5-dihydroxy-2,3-pentanedione (Rvb =413.7 +/- 24.47 10^5 CFU/ml); type: functional
[12] = tested on: Streptococcus intermedius; assay: Antimicrobial activity against Streptococcus intermedius NCTC 11324 planktonic cells assessed as bacterial count at 0.10 ug/ml (Rvb =771.7 +/- 35.14 10^8 CFU/ml); type: functional; in short: as §1
[13] = tested on: Streptococcus intermedius; assay: Antimicrobial activity against Streptococcus intermedius SI006 biofilm harboring luxS mutant gene assessed as biofilm bacterial count at 0.04 ug/ml in presence of 0.8 nM autoinducer 4,5-dihydroxy-2,3-pentanedione (Rvb =413.7 +/- 24.47 10^5 CFU/ml); type: functional
[14] = tested on: Streptococcus intermedius; assay: Antimicrobial activity against Streptococcus intermedius NCTC 11324 assessed as growth inhibition at 0.16 ug/ml; type: functional
In short: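 Broth microdilution MIC in ultra-low-binding 96-well plates, inoculum ≈4 × 10^5. Growth was read at 595 nm, and the MIC was taken as the lowest antibiotic concentration inhibiting growth.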

[15] = tested on: Streptococcus intermedius; assay: Antimicrobial activity against Streptococcus intermedius SI006 planktonic cells harboring luxS mutant gene assessed as bacterial count at 0.10 ug/ml (Rvb =798.3 +/- 37.09 10^8 CFU/ml); type: functional
[16] = tested on: Streptococcus intermedius; assay: Antimicrobial activity against Streptococcus intermedius SI006 planktonic cells harboring luxS mutant gene assessed as bacterial count at 0.08 ug/ml in presence of 0.8 nM autoinducer 4,5-dihydroxy-2,3-pentanedione (Rvb =793.3 +/- 42.40 10^8 CFU/ml); type: functional
[17] = tested on: Streptococcus intermedius; assay: Antimicrobial activity against Streptococcus intermedius SI006 planktonic cells harboring luxS mutant gene assessed as bacterial count at 0.12 ug/ml in presence of 0.8 nM autoinducer 4,5-dihydroxy-2,3-pentanedione (Rvb =793.3 +/- 42.40 10^8 CFU/ml); type: functional
[18] = tested on: Streptococcus intermedius; assay: Antimicrobial activity against Streptococcus intermedius SI006 planktonic cells harboring luxS mutant gene assessed as bacterial count at 0.06 ug/ml (Rvb =798.3 +/- 37.09 10^8 CFU/ml); type: functional
[19] = tested on: Streptococcus intermedius; assay: Antimicrobial activity against Streptococcus intermedius NCTC 11324 planktonic cells assessed as bacterial count at 0.06 ug/ml (Rvb =771.7 +/- 35.14 10^8 CFU/ml); type: functional; in short: as §1
[20] = tested on: Streptococcus intermedius; assay: Antimicrobial activity against Streptococcus intermedius SI006 planktonic cells harboring luxS mutant gene assessed as bacterial count at 0.12 ug/ml (Rvb =798.3 +/- 37.09 10^8 CFU/ml); type: functional
[21] = tested on: Streptococcus intermedius; assay: Antimicrobial activity against Streptococcus intermedius SI006 planktonic cells harboring luxS mutant gene assessed as bacterial count at 0.08 ug/ml (Rvb =798.3 +/- 37.09 10^8 CFU/ml); type: functional
[22] = tested on: Streptococcus intermedius; assay: Antimicrobial activity against Streptococcus intermedius NCTC 11324 biofilm assessed as biofilm bacterial count at 0.04 ug/ml (Rvb =402.9 +/- 26.88 10^5 CFU/ml); type: functional
[23] = tested on: Streptococcus intermedius; assay: Antimicrobial activity against Streptococcus intermedius NCTC 11324 planktonic cells assessed as bacterial count at 0.08 ug/ml (Rvb =771.7 +/- 35.14 10^8 CFU/ml); type: functional; in short: as §1

CC1(C)S[C@@H]2[C@H](NC(=O)[C@H](N)c3ccccc3)C(=O)N2[C@H]1C(=O)O [AMPICILLIN]
CFU [1]: 48.7 ×10⁸ /ml
CFU [2]: 20.7 ×10⁸ /ml
CFU [3]: 324.1 ×10⁵ /ml
CFU [4]: 486.2 ×10⁵ /ml
CFU [5]: 268.6 ×10⁵ /ml
CFU [6]: 162.1 ×10⁵ /ml
CFU [7]: 894.7 ×10⁵ /ml
CFU [8]: 39.6 ×10⁸ /ml
Activity [9]: inactive
CFU [10]: 459.5 ×10⁵ /ml
CFU [11]: 819.2 ×10⁵ /ml
CFU [12]: 45.3 ×10⁸ /ml
CFU [13]: 686 ×10⁵ /ml
Activity [14]: 0.16 µg/mL
CFU [15]: 10.3 ×10⁸ /ml
CFU [16]: 39.1 ×10⁸ /ml
CFU [17]: 18.4 ×10⁸ /ml
CFU [18]: 41.8 ×10⁸ /ml
CFU [19]: 61.2 ×10⁸ /ml
CFU [20]: 8.5 ×10⁸ /ml
CFU [21]: 16.4 ×10⁸ /ml
CFU [22]: 621.6 ×10⁵ /ml
CFU [23]: 43.3 ×10⁸ /ml
